Compound activity from PubChem BioAssay.
Only some compounds are listed: those with a hit (about 1.8% of all), similar ones and a draw of the others.
MBD2 inh: inhibitors of human MBD2 binding to methylated oligonucleotide; Q9UBB5; TR-FRET; inhibition, % at 4.4 µM; 370,000 tested, 0.31% active; AID 686964; in the data active = inhibition above about 13%
NSD2 HMT inh: NSD2 (human) methyltransferase inhibition; O96028; NSD2 peptide methylation, AlphaScreen, 120 min; inhibition, % at 12.5 µM; 310,000 tested, 0.54% active; in the data active = inhibition above about 50%
LEDGF integ inh: blocks HIV-1 LEDGF/p75-dependent DNA integration; TR-FRET IN-LEDGF/p75 DNA integration, Eu/Cy5; 370,000 tested, 0.64% active; AID 743269; inhibition, % at 3.7 µM;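 active = inhibition above the screen-wide mean plus 3 SD, cut at about 13% in these data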;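 also: signal is the Cy5 over europium emission ratio at 671 and 618 nm; 0% = plate median of compound wells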
UHRF1 binding: blocks human UHRF1 binding to methylated DNA; Q96T88; UHRF1 binding to methylated oligo, TR-FRET; inhibition, % at 4.4 µM; 370,000 tested, 0.75% active; AID 687016; in the data active = inhibition above about 21%;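 also: UHRF1 SRA domain binding a hemimethylated CpG hairpin DNA probe; 0% = median of test compound wells and 100% = reference inhibitor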
Casp6 inh: inhibitors of human caspase-6; P55212; purified caspase-6, Z-VEID-R110 cleavage fluorescence; inhibition, % at 12.5 µM; 350,000 tested, 0.53% active; AID 686996;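 active = mean inhibition across replicates at least about 35%, with every replicate also reaching that limit, limit read from the data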;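 also: 0% = median of neutral control wells and 100% = no fluorescence left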
Target sequence (P55212 24-179 limits assumed): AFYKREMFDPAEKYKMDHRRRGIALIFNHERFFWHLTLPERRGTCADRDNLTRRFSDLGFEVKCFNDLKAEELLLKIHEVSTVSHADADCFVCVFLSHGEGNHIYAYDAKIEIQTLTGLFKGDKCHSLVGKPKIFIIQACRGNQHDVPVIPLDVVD
Target sequence (P55212 194-293 limits assumed): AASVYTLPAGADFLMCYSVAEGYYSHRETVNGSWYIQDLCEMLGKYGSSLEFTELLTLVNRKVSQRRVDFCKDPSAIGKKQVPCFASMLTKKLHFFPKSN
TDP2 absorb: TDP2 (human) inhibition, absorbance primary screen. O95551. recombinant TDP2, T5PNP hydrolysis, p-nitrophenol absorbance 415 nm. inhibition, % at 12.8 µM. 370,000 tested, 0.34% active;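 active = inhibition above the mean of all tested compounds plus 3 SD, set per campaign, cut at about 25% in these data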;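 also: 0% = DMSO with enzyme and 100% = buffer with substrate but no TDP2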
Target sequence (O95551 whole entry, looked up): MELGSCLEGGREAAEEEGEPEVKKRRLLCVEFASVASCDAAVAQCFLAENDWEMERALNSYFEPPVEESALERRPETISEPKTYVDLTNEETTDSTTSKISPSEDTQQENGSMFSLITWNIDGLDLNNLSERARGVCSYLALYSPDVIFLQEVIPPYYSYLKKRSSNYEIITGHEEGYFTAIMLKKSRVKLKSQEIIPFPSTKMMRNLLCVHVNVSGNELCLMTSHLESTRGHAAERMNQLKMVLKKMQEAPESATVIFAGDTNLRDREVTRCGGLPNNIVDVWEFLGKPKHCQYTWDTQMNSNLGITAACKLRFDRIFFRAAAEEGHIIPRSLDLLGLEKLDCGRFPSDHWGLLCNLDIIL
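System – recombinant human TDP2 · Quantity – TDP2 enzyme at 120 nM final · Doses – single concentration, 12.8 µM nominal, with 1% DMSO · Incubation – 2 h at 37 °C · Measured by – epi absorbance of p-nitrophenol freed from T5PNP by hydrolysis · Read-out – % inhibition relative to enzyme-containing and enzyme-free wells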
IN multimer act: HIV-1 integrase multimerization activation, counter-screen. 2,000 tested, 17% active. TR-FRET HIV-1 integrase multimerization, biochemical. activation, % at 7.7 µM. shares compounds with LEDGF integ inh; in the data active = activation above about 8.9%
TR-FRET interf: TR-FRET optical interference, LEDGF/p75 integration counter-screen | inhibition, % at 7.7 µM | shares compounds with LEDGF integ inh | TR-FRET optical interference counterscreen, HIV-1 IN multimerization | AID 1053135 | 2,000 tested, under 10 active;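 active = inhibition above the mean over all tested compounds plus 3 SD, which no compound reached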;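 also: 0% = integrase with antibodies and DMSO and 100% = antibodies without integrase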
IN-LEDGF confirm: confirmation of HIV-1 LEDGF/p75-dependent integration inhibitors. inhibition, % at 3.7 µM. 2,000 tested, 36% active. TR-FRET LEDGF/p75-dependent HIV-1 integration, biochemical. AID 1053136. shares compounds with LEDGF integ inh; in the data active = inhibition above about 14%
AlphaScreen art: AlphaScreen assay artifact in NSD2 counter-screen | shares compounds with NSD2 HMT inh | AC35, µM (highest dose often 10 µM), inactives show at the top dose activity change, negative = signal loss | AlphaScreen artifact counterscreen, preloaded methylated H4 peptide | 1,500 tested, 9.4% active; call rule not given here
* hit, by the source's call; / = no result given; + = active, no number.

SMILES	MBD2 inh	NSD2 HMT inh	LEDGF integ inh	UHRF1 binding	Casp6 inh	TDP2 absorb	IN multimer act	TR-FRET interf	IN-LEDGF confirm	others
CN(C)S(=O)(=O)c1ccc(NC(=O)CCNC(=O)c2ccco2)cc1	1	59*	1	11	-4	12	/	/	/	AlphaScreen art=0%
O=C(O)CCCCC1SCC2NC(=O)NC21 (stereo not drawn)	4	/	70*	-2	-1	5	-2	9	63*
CCCCn1c(=O)[nH]c2nc3cc(N)ccc3nc2c1=O	-40	110*	17*	-109	-1	-10	4	-20	9	AlphaScreen art=1%
Cc1onc(-c2c(Cl)cccc2Cl)c1C(=O)ONC(=O)c1cc(C(F)(F)F)cc(C(F)(F)F)c1	-6	59*	3	0	-5	-28	/	/	/	AlphaScreen art=0%
Cc1ccc(C(=O)C(C)OC(=O)C2=COCCO2)cc1C (stereo not drawn)	9	-1	2	3	/	-9	/	/	/
O=C1c2cccc(Sc3ccccc3)c2C(=O)c2c(Sc3ccccc3)cccc21	10	76*	14*	24*	10	12	3	-11	-7	AlphaScreen art=-17%
CC(C)NC(=O)N[C@@H]1C=C[C@@H](CC(=O)NCCCN(C)C)O[C@H]1CO	/	/	/	/	2	/	/	/	/
CO[C@@H]1CN(C)C(=O)c2cc(NS(=O)(=O)c3cccc(C)c3)ccc2OC[C@@H](C)N(C(=O)Cc2cccnc2)C[C@H]1C	/	/	/	/	-4	/	/	/	/
CSc1nnc2c(n1)OC=Nc1ccccc1-2	-4	67*	-1	-3	/	-5	/	/	/	AlphaScreen art=-5%
Cc1noc(C)c1S(=O)(=O)Nc1ccc2c(c1)C(=O)N([C@@H](C)CO)C[C@H](C)[C@@H](CN(C)Cc1ccc(Cl)c(Cl)c1)OCCCC[C@H](C)O2	/	/	/	/	4	/	/	/	/
C[C@@H]1CN([C@H](C)CO)S(=O)(=O)c2ccc(C3=CCCCC3)cc2O[C@@H]1CN(C)C(=O)C1CCC1	/	/	/	/	1	/	/	/	/
CC(C)CC#Cc1cnc2c(c1)C(=O)N([C@H](C)CO)C[C@@H](C)[C@H](CN(C)C(=O)C1CCOCC1)O2	/	/	/	/	0	/	/	/	/
CN(C)C(=S)Nc1nc2ccccc2s1	-2	-1	17*	-2	1	12	1	-6	9
O=C(Nc1ccccc1C(=O)N1CCN(c2cccc(Cl)c2)CC1)C1=CSCCO1	-1	2	81*	-1	1	7	-1	7	0
CCCC#Cc1ccc2c(c1)O[C@@H](CN(C)C(=O)C1CCC1)[C@@H](C)CN([C@@H](C)CO)S2(=O)=O	/	/	/	/	-1	/	/	/	/
CCCC(=O)Nc1ccc2c(c1)C(=O)N(C)C[C@H](OC)[C@@H](C)CN(C(=O)c1ccccc1F)[C@@H](C)CO2	/	/	/	/	-1	/	/	/	/
CC(C)NC(=O)N1Cc2cc(C(=O)NC3CCCCC3)nc(-c3cccc(-c4cccnc4)c3)c2[C@H]1CCO	/	/	/	/	6	/	/	/	/
COC(=O)c1c(NC(=O)C(C)C)sc(C(=O)N2CCOCC2)c1C	-3	105*	1	-1	-2	-2	/	/	/	AlphaScreen art=-6%
Cc1cc(C)nc(NS(=O)(=O)c2ccc(-n3cccc3)cc2)n1	-3	73*	6	4	/	0	/	/	/	AlphaScreen art=-1%
Cc1cc(/C=C\c2nc(O)c([N+](=O)[O-])c(=O)[nH]2)c(C)n1-c1ccccc1	3	62*	29*	15	61*	7	3	-14	7	AlphaScreen art=-8%
NC(=O)C1Cc2ccccc2CN1S(=O)(=O)c1ccc(Cl)s1 (stereo not drawn)	-6	89*	0	-2	1	0	/	/	/	AlphaScreen art=-3%
O=C(O)C(C(=O)/C=C/c1ccco1)=C1SCCS1	-2	5	18*	20	/	-5	1	-5	33*
COc1cccc(NC(=O)N2C[C@@H](O)COC[C@@H]3O[C@H](CC(=O)NC4Cc5ccccc5C4)CC[C@H]32)c1	/	/	/	/	1	/	/	/	/
CCn1c(SCC(=O)NC2CCCCC2)nnc1-c1cccs1	4	-1	2	-1	-8	9	/	/	/
CCOC(=O)CNC(=O)N1CCC(CCC(=O)N(C)Cc2ccccc2)CC1	7	65*	-4	4	-1	-15	/	/	/	AlphaScreen art=4%
SMILES	MBD2 inh	NSD2 HMT inh	LEDGF integ inh	UHRF1 binding	Casp6 inh	TDP2 absorb	IN multimer act	TR-FRET interf	IN-LEDGF confirm	others
COc1ccc(NC(=O)Nc2ccc3c(c2)C(=O)N([C@H](C)CO)C[C@H](C)[C@H](CN(C)C(=O)Nc2ccc4c(c2)OCO4)OCCCC[C@H](C)O3)cc1	/	/	/	/	-1	/	/	/	/
COc1ccc(/C=N/NC(=O)c2nn(-c3ccccc3)c(=O)c3c(N)scc23)cc1	-2	100*	17*	12	/	20	6	-23	17*	AlphaScreen art=-10%
CC(C)NC(=O)N(C)C[C@H]1Oc2ccc(NS(=O)(=O)c3cn(C)cn3)cc2C(=O)N([C@H](C)CO)C[C@H]1C	/	/	/	/	2	/	/	/	/
Cc1ccc(NC(=O)CN(C)c2ccc(S(=O)(=O)N3CCCC3)cn2)cc1	-1	2	-4	2	3	0	/	/	/
CC(=O)N(C)C1=C(O)c2ccccc2C(=O)C1=O	-6	9	1	-10	/	5	/	/	/
COc1ccc(NS(=O)(=O)c2ccc(OC)c(OC)c2)cc1OC	3	1	0	1	/	-3	/	/	/
N#Cc1ccc(C(=O)N(Cc2ccccc2)c2ccccc2)cc1	-3	-2	14*	0	3	-5	-2	11	-4
CN(C)Cc1cc(O)c(CN(C)C)cc1O	-1	86*	24*	15	2	14	5	-17	30*	AlphaScreen art=1%
O=C(N/N=C\c1ccccc1OCc1ccccc1)c1ccco1	3	0	-3	9	-5	-15	/	/	/
O=C1c2cc(O)c(O)cc2OC(c2ccc(O)c(O)c2)C1O (stereo not drawn)	2	68*	49*	1	55*	-3	15*	-75	55*	AlphaScreen art=-11%
Clc1cccc(Cl)c1CN1CCN(c2ncccn2)CC1	-4	-2	3	-4	-5	0	/	/	/
COc1ccccc1CNC(=O)C[C@@H]1CC[C@@H]2[C@@H](COc3ccc(NS(=O)(=O)c4ccc(C)cc4)cc3C(=O)N2C)O1	/	/	/	/	3	/	/	/	/
